In ChEMBL document CHEMBL1134326, “C-16 artemisinin derivatives and their antimalarial and cytotoxic activities: syntheses of artemisinin monomers, dimers, trimers, and tetramers by nucleophilic additions to artemisitene” (J Med Chem, 2001):

Experiments:
BC [1] = assay: Cytotoxicity against BC cells.; format: functional, cell-based; conditions: Homo sapiens
Method in brief: (§1)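 Colorimetric cytotoxicity assay after Skehan on KB, BC and vero cell lines. Maximum concentration tested 130 µM. Ellipticine was the positive control. IC50 is reported in µM.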

Plasmodium falciparum = assay: Antimalarial activity against Plasmodium falciparum; format: functional, organism-based
Method in brief: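 P. falciparum K1 (multidrug-resistant), asexual erythrocytic stage kept in continuous in vitro culture; microculture radioisotope method after Desjardins. EC50 is the concentration giving 50% reduction in parasite growth, measured as [3H]hypoxanthine uptake. Artemisinin and dihydroartemisinin served as standards.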

Vero = assay: Cytotoxicity against vero cells.; format: functional, cell-based; conditions: Chlorocebus sabaeus; method in brief: as §1
[2] = Therapeutic index(TI) as IC50 of vero cells to that of EC50; format: cell-based, Cricetulus griseus; conditions: chinese hamster, read-out: Ti
[3] = Cytotoxicity against KB cells.; format: functional, cell-based; conditions: Homo sapiens; method in brief: as §1
BC [4] = assay: Cytotoxicity against BC cells; format: functional, cell-based; conditions: Homo sapiens; method in brief: as §1
KB = assay: Cytotoxicity against KB cells; format: functional, cell-based; conditions: Homo sapiens; method in brief: as §1
[5] = Therapeutic index (TI) determined as IC50 of vero cells to that of EC50; format: cell-based; conditions: plasmodium falciparum, read-out: TI

SMILES | IC50 (BC [1]) [µM] | EC50 (Plasmodium falciparum) [µM] | IC50 (Vero) [µM] | selectivity ratio [2] | IC50 [3] [µM] | IA (BC [4]) | IA (KB) | selectivity ratio [5]
CCCCCCC1(CC2C(=O)OC3OC4(C)CCC5C(C)CCC2C35OO4)C(=O)OC2OC3(C)CCC4C(C)CCC1C24OO3 (stereo not given) | 1.3 | 0.005 | 2.5 | 5 | 4 |  |  | 
C[C@@H]1CC[C@H]2[C@@H](Cc3cccc(F)c3)C(=O)O[C@@H]3O[C@]4(C)CC[C@@H]1[C@]32OO4 |  | 0.0207 | > 130 |  |  | Cytotoxic | Cytotoxic | 6.3
